Calls of active or inactive are those of the source. The rule behind the calls is not given here.

System in one data set: not listed separately
The data set can be described thus: Half life of the compound in phosphate buffer at pH 7.4 by HPLC-UV analysis. Format: physicochemical.
Conditions: not given
The procedure, abridged:
(§1)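 10 µM compound plus 10 µM internal standard in 100 mM phosphate buffer, pH 7.4, 2% DMSO final, held at room temperature in the autosampler. Repeated HPLC injections with UV detection at 254 nm and a C18 gradient. Parent-to-standard peak-area ratio divided by the time-zero value gives % remaining.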
`Cc1ncsc1C(OC(=O)C1(CO[N+](=O)[O-])CC1)c1ccccc1` (centres undefined) came in with a half-life of 0.578 h.

`Cc1ncsc1C(OC(=O)C1(C)CC1)c1ccccc1` (centres undefined): the half-life turned out to be 6.33 h.

As to `Cc1ncsc1C(NC(=O)OCC1(CO[N+](=O)[O-])CC1)c1ccccc1` (centres undefined), the half-life was determined as 50 h.

The subject of another data set is Cerebral cortex neuron. Briefly: Activation of Gamma-aminobutyric acid type-A receptor in Sprague-Dawley rat primary cortical neurons assessed as inhibition of glutamate-induced cytotoxicity at 50 uM incubated for 1 hr prior to glutamate-challenge measured after 24 hrs by MTT assay in presence of picrotoxin. Format: cell-based.
Conditions: not given
In general terms: Tetrazolium assays rely on reduction of a dye to a coloured formazan, in cell work by metabolically active cells.
`Cc1ncsc1CCn1cc(-c2cccnc2)nn1`: the result was inactive.

Consider `NCc1cc(O)no1`, for which the result was inactive.

Turning to `Cc1ncsc1C(OCCOCCO)c1ccccc1` (centres undefined), the outcome was inactive.

As for `Cc1ncsc1C(CO)n1cc(-c2cccnc2)nn1` (centres undefined), the outcome was inactive.

Consider `Cc1ncsc1C(CO)c1ccccc1` (centres undefined), for which the outcome was inactive.

For another data set, the system named is Mus musculus. Briefly: Procognitive activity in C57BL/6 mouse assessed as reversal of scopolamine-induced memory deficit at 4.5 umol/kg, ip administered 10 mins post scopolamine-challenge and 20 mins prior to training measured after 24 hrs by step-through passive avoidance test. Format: functional, organism-based.
Conditions: not given
In outline:
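Male C57BL/6 mice, 8–10 weeks. Scopolamine 1.0 mg/kg i.p. given 30 min before training; drug at 4.5 µmol/kg i.p. given 20 min before training. At 24 h after training, latency to enter the dark compartment was recorded without shock. One-way ANOVA with Bonferroni test.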
Regarding `Cc1ncsc1C(OCCOCCO[N+](=O)[O-])c1ccccc1` (centres undefined), the outcome was Active.

Consider `Cc1ncsc1C(CO[N+](=O)[O-])c1ccccc1` (centres undefined), for which the outcome was Active.

With `Cc1ncsc1C(NC(=O)OCC1(CO[N+](=O)[O-])CC1)c1ccccc1` (centres undefined), the outcome was Active.

For the compound `Cc1ncsc1C(CO[N+](=O)[O-])n1nncc1-c1cccnc1` (centres undefined), the outcome was Active.

With `Cc1ncsc1C(CO[N+](=O)[O-])n1cc(-c2cccnc2)nn1` (centres undefined), the result was Active.

On to `Cc1ncsc1C(NC(=O)OCCCCO[N+](=O)[O-])c1ccccc1` (centres undefined), for which the result was Active.

Turning to `Cc1ncsc1C(CO[N+](=O)[O-])c1ccc(F)cc1` (centres undefined), the result was Active.

Another data set deals with Brain. Briefly: Drug uptake in C57BL/6 mouse brain assessed as [1-[beta-(4-Methyl-5-thiazolyl)ethanol]-4-(3-pyridinyl)]-1H-1,2,3-triazole level at 4.5 umol/kg, ip after 20 mins. Format: ADME, organism-based. The following applies: in vivo. In outline:
(§2)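 Male C57BL/6 mice, 8–10 weeks, dosed i.p. at 4.5 µmol/kg, four per drug. Brains taken 20 min later and extracted in cold acetonitrile/MeOH (1:1) with internal standard. Parent and metabolite quantified by LC-MS/MS in MRM mode against brain-matrix calibration of 1–100 ng/mL. Mean ± SEM, n=4.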
Consider `Cc1ncsc1C(CO[N+](=O)[O-])n1cc(-c2cccnc2)nn1` (centres undefined), for which the Drug uptake was 76.6 ng/mL.

System in another data set: not listed separately
Briefly: Neuroprotective activity against oxygen-glucose deprivation-induced toxicity in Sprague-Dawley rat primary cortical neurons at 50 uM […] measured after 24 hrs by MTT assay relative to clomethiazole. Format: functional, Cerebral cortex neuron.
Conditions: not given
Compound `Cc1ncsc1CCn1cc(-c2cccnc2)nn1` registered an Activity of 99.6%.

`Cc1ncsc1C(c1ccc(F)cc1)n1cc(-c2cccnc2)nn1` (centres undefined) came in with an Activity of 87.2%.

As to `Cc1ncsc1C(O)c1ccc(F)cc1` (centres undefined), the Activity was 36.8%.

Regarding `Cc1ncsc1C(c1ccccc1)n1cc(-c2ccsc2)nn1` (centres undefined), the Activity was 62%.

As for `Cc1ncsc1C(O)Cc1ccccc1` (centres undefined), the Activity amounted to 102%.

As to `Cc1ncsc1C(c1ccccc1)n1cc(-c2ccncc2)nn1` (centres undefined), the Activity worked out at 90.2%.

`Cc1ncsc1C(c1ccccc1)n1cc(-c2ccccn2)nn1` (centres undefined): the Activity is 50.9%.

As for `Cc1ncsc1C(c1ccccc1)n1cc(-c2cncc(O)c2)nn1` (centres undefined), the Activity is 104%.

Regarding `Cc1ncsc1C(O)Cc1ccc(F)cc1` (centres undefined), the Activity was determined as 101%.

`Cc1ncsc1CCn1ccnn1` had an Activity of 51.5%.

As for `Cc1ncsc1C(c1ccccc1)n1cc(-c2ccccc2)nn1` (centres undefined), the Activity is listed as 57.6%.

Take `Cc1ncsc1C(OCCOCCO)c1ccccc1` (centres undefined): the Activity is on record as 114.1%.

`COC(c1ccccc1)c1scnc1C` (centres undefined) yielded an Activity of 110.2%.

Compound `Cc1ncsc1C(CO)n1nncc1-c1cccnc1` (centres undefined) returned an Activity of 92.9%.

As for `Cc1ncsc1C(O)c1ccccc1` (centres undefined), the Activity is 94%.

`Cc1ccc2c(c1)c1c(n2CCc2scnc2C)CCN(C)C1` displayed an Activity of 15.4%.

With `Cc1ncsc1C(c1ccccc1)n1ccnn1` (centres undefined), the Activity was 58.1%.

In turn, `Cc1ncsc1C(c1ccccc1)n1cc(-c2cccnc2)nn1` (centres undefined) showed an Activity of 108%.

Compound `Cc1ncsc1C(c1ccccc1)n1cc(-c2cncn2C)nn1` (centres undefined) gave an Activity of 93.9%.

`Cc1ncsc1C(CO)n1cc(-c2cccnc2)nn1` (centres undefined) registered an Activity of 107.3%.

In turn, `Cc1ncsc1C(CO)c1ccc(F)cc1` (centres undefined) displayed an Activity of 98.9%.

`Cc1ncsc1C(CO)c1ccccc1` (centres undefined): the Activity is 99.6%.

`Cc1ncsc1CCn1cc(-c2ccccc2)nn1` came in with an Activity of 53.9%.

For `Cc1ncsc1C(c1ccccc1)n1cc(Cc2ccccc2)nn1` (centres undefined), the Activity stood at 88.3%.

`Cc1ncsc1C(O)c1ccc(Cl)cc1` (centres undefined): the Activity was found to be 25%.

On to `Cc1ncsc1C(CO)c1ccc(-c2cccnc2)cc1` (centres undefined), for which the Activity came to 25%.

As for `Cc1ncsc1CCO`, the Activity came to 14.11%.

System in the next data set: not listed separately
The data set can be described thus: Neuroprotective activity against oxygen-glucose deprivation-induced toxicity in Sprague-Dawley rat primary cortical neurons assessed as increase in cell survival at 50 uM […] measured after 24 hrs by MTT assay relative to vehicle-treated control. Format: functional, Cerebral cortex neuron.
Conditions: not given
For `Cc1ncsc1CCCl` [CLOMETHIAZOLE], the Activity is listed as 30%.

In the next data set the test system is Cerebral cortex neuron. The data set can be described thus: Activation of Gamma-aminobutyric acid type-A receptor in Sprague-Dawley rat primary cortical neurons assessed as inhibition of glutamate-induced cytotoxicity at 50 uM […] measured after 24 hrs by MTT assay. Format: cell-based.
Conditions: not given
For `NCc1cc(O)no1`, the outcome was Active.

`Cc1ncsc1C(OCCOCCO)c1ccccc1` (centres undefined): the outcome was Active.

On to `Cc1ncsc1C(CO)n1cc(-c2cccnc2)nn1` (centres undefined), for which the result was Active.

On to `Cc1ncsc1C(CO)c1ccccc1` (centres undefined), for which the result was Active.

The subject of another data set is Hippocampus. The data set can be described thus: Neuroprotective activity against amyloid beta-induced long term potentiation impairment in human APP […] mutant and PS1 M146L mutant transgenic mouse hippocampal slice at 100 uM incubated for 5 mins by field excitatory post-synaptic potential analysis. Format: functional, tissue-based.
Conditions: not given
In outline: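 APP/PS1 (line 6.2) hippocampal slices, 400 µm, kept at 29°C in oxygenated saline. CA1 fEPSPs recorded in stratum radiatum after a 15 min baseline at about 35% of maximal response. Compound at 100 µM perfused 5 min before theta-burst tetanus of the Schaffer collaterals. LTP analysed at 50–80 min by two-way ANOVA.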
For `Cc1ncsc1C(CO[N+](=O)[O-])c1ccccc1` (centres undefined), the result was Active.

With `Cc1ncsc1C(NC(=O)OCC1(CO[N+](=O)[O-])CC1)c1ccccc1` (centres undefined), the result was inactive.

For `Cc1ncsc1CCCl` [CLOMETHIAZOLE], the outcome was inactive.

For another data set, the system named is Brain. Briefly: Drug uptake in C57BL/6 mouse brain assessed as beta-Phenyl-4-methyl-5-thiazoleethanol level at 4.5 umol/kg, ip after 20 mins. Format: ADME, organism-based. The following applies: in vivo. In outline:
as §2
Turning to `Cc1ncsc1C(CO[N+](=O)[O-])c1ccccc1` (centres undefined), the Drug uptake is 9.5 ng/mL.

System in a further data set: not listed separately
The data set can be described thus: Chemical stability of the compound in phosphate buffer at pH 7.4 after 5 days by HPLC-UV analysis. The conditions noted are these: pH 7.4, 120 h. Format: physicochemical. The procedure, abridged: as §1
For the compound `Cc1ncsc1C(OCCOCCO[N+](=O)[O-])c1ccccc1` (centres undefined), the Stability result is listed as “Stable”.

Consider `Cc1ncsc1C(CO[N+](=O)[O-])c1ccccc1` (centres undefined), for which the Stability entry is given as “Stable”.

`Cc1ncsc1C(NC(=O)C1(CO[N+](=O)[O-])CC1)c1ccccc1` (centres undefined): the Stability entry is given as “Stable”.

For the compound `Cc1ncsc1C(CO[N+](=O)[O-])n1nncc1-c1cccnc1` (centres undefined), the Stability entry is “Stable”.

Regarding `Cc1ncsc1C(CO[N+](=O)[O-])n1cc(-c2cccnc2)nn1` (centres undefined), the Stability entry was “Stable”.

Consider `Cc1ncsc1C(Cc1ccccc1)O[N+](=O)[O-]` (centres undefined), for which the Stability result is “Stable”.

`Cc1ncsc1C(NC(=O)OCCCCO[N+](=O)[O-])c1ccccc1` (centres undefined): the Stability result is reported as “Stable”.

For `Cc1ncsc1C(CO[N+](=O)[O-])c1ccc(F)cc1` (centres undefined), the Stability entry is listed as “Stable”.

System in a further data set: not listed separately
Briefly: Drug uptake in C57BL/6 mouse brain at 4.5 umol/kg, ip after 20 mins. Format: ADME, organism-based. The conditions noted are these: read-out: Drug uptake. In outline: as §2
In the case of `Cc1ncsc1C(CO[N+](=O)[O-])c1ccccc1` (centres undefined), the concentration at 20 min is 9.5 ng/mL.

For `Cc1ncsc1C(CO[N+](=O)[O-])n1cc(-c2cccnc2)nn1` (centres undefined), the concentration at 20 min was 2.1 ng/mL.

Take `Cc1ncsc1C(CO)n1cc(-c2cccnc2)nn1` (centres undefined): the concentration at 20 min turned out to be 56.4 ng/mL.

Consider `Cc1ncsc1C(CO)c1ccccc1` (centres undefined), for which the concentration at 20 min was found to be 32.9 ng/mL.

Broadly, the half-life is how long it takes for the measured level to halve.

These data come from ChEMBL document CHEMBL2169780, “Design and synthesis of neuroprotective methylthiazoles and modification as NO-chimeras for neurodegenerative therapy” (J Med Chem, 2012).
